Source: PubChem BioAssay (several laboratories)
L major viab = inhibitors of Leishmania major promastigote growth. Leishmania major promastigotes, resazurin fluorescence viability. inhibition, % at 10 µM. 200,000 tested, 9% active. AID 1063; in the data active = inhibition above about 50%;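 also: promastigotes grown with compound for 44 hours at 28 °C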
S1P4 ag = human S1P4 receptor agonism. O95977. S1P4-expressing cell line, agonist reporter assay. activation, % at 4.98 µM. 220,000 tested, 0.35% active; in the data active = activation above about 11%;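 also: 0% = DMSO vehicle and 100% = reference agonist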
Target sequence (O95977 whole entry, looked up): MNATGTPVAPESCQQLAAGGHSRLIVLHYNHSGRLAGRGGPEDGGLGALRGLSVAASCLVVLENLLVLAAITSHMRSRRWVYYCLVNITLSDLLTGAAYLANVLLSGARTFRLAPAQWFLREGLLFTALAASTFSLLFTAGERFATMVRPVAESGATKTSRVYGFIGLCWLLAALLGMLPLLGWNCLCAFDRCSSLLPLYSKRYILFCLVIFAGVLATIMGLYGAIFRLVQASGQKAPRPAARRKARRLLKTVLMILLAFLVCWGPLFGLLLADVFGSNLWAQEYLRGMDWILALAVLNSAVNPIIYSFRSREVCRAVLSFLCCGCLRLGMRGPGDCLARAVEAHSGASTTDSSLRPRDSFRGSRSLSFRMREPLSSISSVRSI
S1P4 antag = human S1P4 receptor antagonism. S1P4-expressing cells, antagonist mode, reporter read-out. inhibition, % at 4.98 µM. 220,000 tested, 0.26% active; in the data active = inhibition above about 29%;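 also: 0% = wells stimulated with agonist and 100% = vehicle wells without agonist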
MDM2 E3 inh = Mdm2 E3 ligase (human) inhibition; Q00987; signal enhancement, % at 5 µM; 210,000 tested, 0.11% active; AID 1230; cell-based MDM2 ubiquitination luciferase reporter, 2 h; 0 = plate control, 100 = twice control, blank-subtracted;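 active = signal enhancement of 30% or more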;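 also: luminescence tracks abundance of the self-degrading MDM2-luciferase fusion protein; higher signal means inhibition of MDM2 E3 ligase activity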
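Test system: mammalian cells stably expressing self-ubiquitinating, self-degrading MDM2 E3–luciferase fusion; Amount: 2000 cells in each well; Medium: DMEM; Schedule: 4 h settle plus 2 h compound, 37 °C; Technique: SteadyLite luciferase luminescence after 15 min room-temperature reagent incubation; Benchmarks: plate control and blank wells.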
S1P3 antagonist = antagonists of human S1P3 receptor; Q99500; CHO S1P3 NFAT-BLA reporter, FRET fluorescence, antagonist mode; AID 485; inhibition, % at 4.98 µM; 170,000 tested, 0.27% active;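 active = inhibition above the plate cutoff, the mean inhibition of test wells on that plate plus 3 SD, cut at about 28% in these data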;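 also: cells challenged with S1P at its EC80 of 0.8 µM; blue over green emission ratio from cleaved BLA substrate after 4 h stimulation; 0% = S1P-stimulated wells and 100% = unstimulated DMSO-only wells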
* hit, by the source's call. This excerpt belongs to a sample that is enriched for hits.

`N#Cc1ccsc1NC(=O)CN1CCN(S(=O)(=O)c2ccc3ccccc3c2)CC1` gave L major viab 64.6*, S1P4 ag 0.7, S1P4 antag -16.2, MDM2 E3 inh -15.3 and S1P3 antagonist -14.3.
CCOC(=O)C1CCN(CC(O)COc2ccc(C(C)=O)cc2)CC1 (stereo unspecified) was read as L major viab 92.0*, S1P4 ag -1.9, S1P4 antag -2.4, MDM2 E3 inh -31.6 and S1P3 antagonist -14.7.
COC(=O)C1=C(C)NC(C)=C(C(=O)OC)C1c1cn(-c2ccccc2)nc1-c1ccco1 was read as L major viab 64.4*, S1P4 ag 0.1, S1P4 antag -2.0 and MDM2 E3 inh -6.9.
For CC(OC(=O)c1c2c(nc3ccccc13)/C(=C\c1ccc3c(c1)OCO3)CCC2)C(=O)Nc1ccc(S(N)(=O)=O)cc1 (stereo unspecified) the results were L major viab 14.4, S1P4 ag -0.7, S1P4 antag -24.2, MDM2 E3 inh -9.0 and S1P3 antagonist 3.1.
Screening CC(C)(CNS(=O)(=O)c1ccc(Cl)cc1)N1CCCCC1 returned L major viab 81.3*, S1P4 ag 1.4, S1P4 antag -11.1, MDM2 E3 inh -9.2 and S1P3 antagonist 23.7.
Screening COc1cccc2c1C(=O)c1c(O)c3c(c(O)c1C2=O)C[C@@](O)(C(=O)CO)C[C@@H]3O[C@H]1C[C@H](N)[C@H](O)[C@H](C)O1 returned L major viab 100.2*, S1P4 ag 3.5, S1P4 antag -15.3 and S1P3 antagonist -11.3.
Oc1c(C(c2ccccn2)N2CCC(Cc3ccccc3)CC2)cc(Cl)c2cccnc12 (stereo unspecified) was read as L major viab 99.1*, S1P4 ag 1.7, S1P4 antag -15.7, MDM2 E3 inh -13.0 and S1P3 antagonist -7.3.
`O=C(NCC1CCCO1)c1cc(S(=O)(=O)Nc2ccc(Br)cc2)ccc1Cl` (stereo unspecified) gave L major viab -7.4, S1P4 ag -1.4, S1P4 antag 2.8, MDM2 E3 inh -7.8 and S1P3 antagonist 4.7.
Screening O=C1CC(c2ccccc2)CC(O)=C1C=NCCN1CCN(Cc2ccccc2)CC1 (stereo unspecified) returned S1P4 ag -1.1, S1P4 antag -13.1, MDM2 E3 inh -29.0 and S1P3 antagonist 7.1.
For COc1ccc(/C=C/C(=O)CC(O)(c2ccccc2)C(F)(F)F)cc1 (stereo unspecified) the results were L major viab 98.3*, S1P4 ag -0.1 and S1P4 antag 10.8.
`Cn1c(-c2ccc(F)cc2)cnc1NCc1ccccc1` gave L major viab 28.0, S1P4 ag 1.9, S1P4 antag -2.1, MDM2 E3 inh -5.5 and S1P3 antagonist 23.2.
N#Cc1ccc(N2CCN(C(=O)c3cccc(F)c3)CC2)c(F)c1 was read as L major viab -2.0, S1P4 ag -1.3, S1P4 antag -18.9, MDM2 E3 inh -6.7 and S1P3 antagonist -40.0.
For CCCCCc1ccc(S(=O)(=O)NCCc2ccncc2)cc1 the results were L major viab 77.8*, S1P4 ag -6.3, S1P4 antag -24.9 and MDM2 E3 inh -8.8.
Screening Cc1ccc(-c2nnc(Nc3ccc4c(c3)OCO4)c3ccccc23)cc1S(=O)(=O)NCCO returned L major viab 76.8*, S1P4 ag 1.6, S1P4 antag -8.8, MDM2 E3 inh 11.4 and S1P3 antagonist -11.7.
For CCN(CC)CCCN1C(=O)c2oc3ccccc3c(=O)c2C1c1cc(OC)ccc1OC (stereo unspecified) the results were L major viab 3.8, S1P4 ag -0.7, S1P4 antag -1.6, MDM2 E3 inh 8.6 and S1P3 antagonist -12.4.
`CC(=O)Nc1ccc(NC2=C(Cl)C(=O)c3ccccc3C2=O)cc1` gave L major viab 4.1, S1P4 ag 0.8, S1P4 antag 13.3, MDM2 E3 inh 1.8 and S1P3 antagonist -17.1.
For Cc1cccc(/C=C/c2nc3ccccc3c(=O)[nH]2)c1 the results were L major viab 3.3, S1P4 ag 0.9, S1P4 antag 0.6, MDM2 E3 inh -40.0 and S1P3 antagonist 5.0.
Screening CCN(CC)CCCNC(=O)c1ccc(N2CCCCC2)c(NS(=O)(=O)c2ccc(C)cc2)c1 returned L major viab 98.9*, S1P4 ag 1.2, S1P4 antag -8.4, MDM2 E3 inh -21.9 and S1P3 antagonist -13.4.
Screening O=C1CSC(c2ccc(Cl)cc2)N1Nc1nc(N2CCOCC2)nc(N2CCOCC2)n1 (stereo unspecified) returned L major viab 27.6, S1P4 ag 0.0, S1P4 antag 0.9, MDM2 E3 inh 6.5 and S1P3 antagonist 8.5.
For COc1cccc(/C=N/NC(=O)c2c(C)nc3ccc(Br)cn23)c1O the results were L major viab 99.6*, S1P4 ag 2.0, S1P4 antag -5.3, MDM2 E3 inh -13.3 and S1P3 antagonist 12.4.
For CCCCn1c(NC(=O)C2CCCCC2)nc2ccccc21 the results were L major viab 71.5*, S1P4 ag -1.1, S1P4 antag -4.2 and MDM2 E3 inh -6.7.
Screening CC(=O)Oc1ccc2ccccc2c1C(NC(=O)Cc1ccccc1)c1ccccc1 (stereo unspecified) returned L major viab 27.6, S1P4 ag -1.9, S1P4 antag -28.9 and MDM2 E3 inh 5.5.
Screening Cn1cc(Br)c(C(=O)NNC(=O)c2ccc(Cl)cc2)n1 returned L major viab 52.1*, S1P4 ag -0.2, S1P4 antag -26.7, MDM2 E3 inh -7.5 and S1P3 antagonist 2.1.
For CCN1CCCC1CNC(=O)c1nn(-c2ccc(C)cc2)c(=O)c2c1c1ccccc1n2C (stereo unspecified) the results were S1P3 antagonist 12.3.
`CCCCN=C1NN=C(c2cc3ccccc3o2)CS1` gave L major viab 8.1, S1P4 ag -0.2, S1P4 antag -5.4, MDM2 E3 inh -26.0 and S1P3 antagonist -6.4.
`N#CCOc1nc(N2CCCCC2)nc(N2CCCCC2)n1` gave L major viab 16.5, S1P4 ag 3.0, S1P4 antag -8.0, MDM2 E3 inh -11.9 and S1P3 antagonist 5.0.
`CCCCNC(=S)N/N=C/c1cccc(OCC)c1O` gave S1P4 ag -0.7, S1P4 antag 13.2, MDM2 E3 inh -8.9 and S1P3 antagonist -10.5.
CN(Cc1ccccc1)c1ccc(S(=O)(=O)N2CCC(C(=O)O)CC2)cc1[N+](=O)[O-] was read as L major viab -6.1, S1P4 ag 0.3, S1P4 antag -6.7, MDM2 E3 inh -15.7 and S1P3 antagonist -7.4.
Screening CCN(CC)CCNC(=O)COc1ccc(Cl)cc1Cl returned L major viab 75.1*, S1P4 ag 0.6, S1P4 antag 2.4 and MDM2 E3 inh -10.2.
`CCc1c(C)sc2nc(C(C)C)nc(SCC(=O)N3CCc4ccccc4C3)c12` gave L major viab -3.7, S1P4 ag -2.2, S1P4 antag 0.6 and MDM2 E3 inh -12.8.
Screening Cc1nc(NC2=NCN(CCCN3CCOCC3)CN2)nc2c(C)cccc12 returned L major viab 88.4*, S1P4 ag -0.2, S1P4 antag -37.5, MDM2 E3 inh -31.0 and S1P3 antagonist -2.8.
COc1ccc(NC(=O)c2cc3c(=O)n(C)c4ccccc4c3s2)cc1OC was read as L major viab 1.8, S1P4 ag 0.1, S1P4 antag -24.6, MDM2 E3 inh -5.0 and S1P3 antagonist 2.8.
Cc1ccc(COc2ccccc2C(=S)N2CCCC2)cc1 was read as L major viab 75.7*, S1P4 ag -2.2, S1P4 antag -4.6, MDM2 E3 inh -5.8 and S1P3 antagonist 2.0.
Screening O=C(CNc1ccccc1)N/N=C/c1cn(-c2ccccc2)nc1-c1ccccc1 returned L major viab 69.0*, S1P4 ag -1.3, S1P4 antag -10.7, MDM2 E3 inh 5.0 and S1P3 antagonist 5.1.
Screening O=C1NC(=NCc2ccccc2)S/C1=C/c1ccc(O)cc1 returned L major viab 63.1*, S1P4 ag 0.8, S1P4 antag 5.9, MDM2 E3 inh -15.2 and S1P3 antagonist 19.4.
